Values after ≈ are worked out from the molar mass of the structure shown.
Legend:
Giardia intestinalis [1] = assay: Antiparasitic activity against Giardia duodenalis IMSS:0989 after 48 hrs; type: functional, organism-based; conditions: IMSS:0989, 48 h
In short: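 G. duodenalis trophozoites grown in modified TYI-S-33 with 10% calf serum and bovine bile. 5 × 10⁴ trophozoites incubated 48 h at 37 °C with increasing compound concentrations; DMSO-treated trophozoites as negative control. An aliquot was then subcultured 48 h in fresh drug-free medium, trophozoites counted, and IC50 obtained by Probit analysis.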

Caco-2 [2] = assay: Apparent permeability from apical to basolateral side of human Caco2 cells at 100 uM up to 90 mins; conditions: caco-2, 1.5 h
[3] = Aqueous solubility of the compound
Caco-2 [4] = assay: Apparent permeability from basolateral to apical side of human Caco2 cells at 100 uM up to 90 mins; conditions: caco-2, 1.5 h
Caco-2 [5] = assay: Influx ratio of permeability from basolateral to apical side over apical to basolateral side in human Caco2 cells at 100 uM up to 90 mins; conditions: caco-2, 1.5 h
[6] = Lipophilicity, logkw of the compound by RP-HPLC analysis
[7] = Distribution coefficient, log D of the compound; conditions: octanol/water
Caco-2 [8] = assay: Efflux ratio of permeability from apical to basolateral side over basolateral to apical side in human Caco2 cells at 100 uM up to 90 mins; conditions: caco-2, 1.5 h
Giardia intestinalis [9] = assay: Ratio of metronidazole IC50 to compound IC50 for Giardia duodenalis IMSS:0989; type: functional
[10] = aqueous medium, not specified further

| SMILES | IC50 (Giardia intestinalis [1]) | Papp (Caco-2 [2]) | solubility [3, 10] | Papp (Caco-2 [4]) | Ratio (Caco-2 [5]) | logKw [6] | log1/S ([3]; buffer) | logD [7] | Ratio (Caco-2 [8]) | solubility ([3]; buffer) | Ratio IC50 (Giardia intestinalis [9]) |
| --- | --- | --- | --- | --- | --- | --- | --- | --- | --- | --- | --- |
| O=C(O)c1ccc2nc(C(F)(F)F)[nH]c2c1 | 172 nM | 0.57 ×10⁻⁶ cm/s | 0.189 µg/mL (≈ 0.819 µM) | 0.74 ×10⁻⁶ cm/s | – | – | – | – | – | – | – |
| Cn1c(N)nc2cc(Cl)ccc21 | 242 nM | 5.21 ×10⁻⁶ cm/s | – | 9.57 ×10⁻⁶ cm/s | 0.54 | 3.19 | 9.12 | 4.95 | 1.83 | 0.0001 µg/mL (≈ 0.000551 µM) | – |
| CCN(CC)C(=O)COC(=O)c1ccc2nc(C(F)(F)F)n(C)c2c1 | 470 nM | 15.4 ×10⁻⁶ cm/s | 0.0572 µg/mL (≈ 0.16 µM) | 13 ×10⁻⁶ cm/s | 1.17 | 2.29 | 6.62 | 2.81 | 0.84 | – | – |
| Cn1c(S)nc2ccc(Cl)cc21 | 20 nM | 14.1 ×10⁻⁶ cm/s | 0.588 µg/mL (≈ 2.96 µM) | 27.2 ×10⁻⁶ cm/s | 0.51 | 1.9 | 5.59 | 3.47 | 1.93 | – | 27 |
| CSc1nc2ccc(Cl)cc2n1C | 122 nM | – | – | – | – | – | – | – | – | – | – |
| Cc1nc2cc(Cl)c(Cl)cc2n1C | 55 nM | 7.98 ×10⁻⁶ cm/s | 0.0716 µg/mL (≈ 0.333 µM) | 11.2 ×10⁻⁶ cm/s | 0.71 | 2.24 | 6.47 | 3.86 | 1.4 | – | – |
| CSc1nc2cc(Cl)ccc2n1C | 28 nM | 7.59 ×10⁻⁶ cm/s | 0.0172 µg/mL (≈ 0.0809 µM) | 14.2 ×10⁻⁶ cm/s | 0.53 | 2.46 | 7.09 | 4.11 | 1.87 | – | – |
| Cc1nc2ccc(Cl)cc2n1C | 44 nM | – | – | – | – | – | – | – | – | – | – |
| Cn1c(C(F)(F)F)nc2cc(Cl)ccc21 | – | – | 0.0412 µg/mL (≈ 0.176 µM) | – | – | 2.33 | 6.75 | 3.98 | – | – | – |
| CCCSc1ccc2nc(NC(=O)OC)[nH]c2c1 [ALBENDAZOLE] | – | 3.14 ×10⁻⁶ cm/s | 0.75 µg/mL (≈ 2.83 µM) | 1.99 ×10⁻⁶ cm/s | 1.35 | 1.95 | 5.55 | 3.83 | 0.74 | – | – |
| c1ccc2[nH]cnc2c1 [BENZIMIDAZOLE] | 137000 nM | – | 7600 µg/mL (≈ 64400 µM) | – | – | 0.27 | 1.45 | 1.37 | – | – | – |
| COC(=O)Nc1nc2ccccc2[nH]1 [CARBENDAZIM] | – | – | – | – | – | 0.9 | 1.89 | 1.49 | – | 2441 µg/mL (≈ 12800 µM) | – |
| CC(C)NCC(O)COc1cccc2ccccc12 (centres undefined) [PROPRANOLOL] | – | – | – | 37.9 ×10⁻⁶ cm/s | 1.27 | – | – | – | 0.78 | – | – |

More lines, main results first:

| IC50 (Giardia intestinalis [1]) | Papp (Caco-2 [2]) | solubility [3, 10] | Papp (Caco-2 [4]) | Ratio (Caco-2 [5]) | logKw [6] | log1/S ([3]; buffer) | logD [7] | Ratio (Caco-2 [8]) | SMILES | solubility ([3]; buffer) | Ratio IC50 (Giardia intestinalis [9]) |
| --- | --- | --- | --- | --- | --- | --- | --- | --- | --- | --- | --- |
| 1190 nM | 32.7 ×10⁻⁶ cm/s | 0.555 µg/mL (≈ 2.27 µM) | 23 ×10⁻⁶ cm/s | 1.42 | 1.94 | 5.64 | 3.52 | 0.7 | COC(=O)c1ccc2[nH]c(C(F)(F)F)nc2c1 | – | – |
| 2770 nM | 9.83 ×10⁻⁶ cm/s | 10.9 µg/mL (≈ 44.6 µM) | 7.25 ×10⁻⁶ cm/s | 1.35 | 1.47 | 4.35 | 2.98 | 0.74 | Cn1c(C(F)(F)F)nc2cc(C(=O)O)ccc21 | – | – |
| 330 nM | 5.09 ×10⁻⁶ cm/s | 98.7 µg/mL (≈ 404 µM) | 4.65 ×10⁻⁶ cm/s | 1.09 | 1.13 | 3.39 | 3.7 | 0.91 | Cn1c(C(F)(F)F)nc2ccc(C(=O)O)cc21 | – | – |
| 2450 nM | 26.7 ×10⁻⁶ cm/s | 0.281 µg/mL (≈ 1.09 µM) | 23.9 ×10⁻⁶ cm/s | 1.11 | 2.05 | 5.96 | 3.65 | 0.89 | COC(=O)c1ccc2c(c1)nc(C(F)(F)F)n2C | – | – |
| 3820 nM | 39.2 ×10⁻⁶ cm/s | 0.0859 µg/mL (≈ 0.333 µM) | 21.8 ×10⁻⁶ cm/s | 1.8 | 2.24 | 6.47 | 3.86 | 0.55 | COC(=O)c1ccc2nc(C(F)(F)F)n(C)c2c1 | – | – |
| 133 nM | 21.9 ×10⁻⁶ cm/s | 0.0401 µg/mL (≈ 0.112 µM) | 11 ×10⁻⁶ cm/s | 1.99 | 2.4 | 6.94 | 4.06 | 0.5 | CCN(CC)C(=O)COC(=O)c1ccc2c(c1)nc(C(F)(F)F)n2C | – | – |
| 320 nM | – | 87.8 µg/mL (≈ 361 µM) | – | – | 1.21 | 3.6 | 2.68 | – | CNC(=O)c1ccc2[nH]c(C(F)(F)F)nc2c1 | – | – |
| 211 nM | 14.6 ×10⁻⁶ cm/s | 29.6 µg/mL (≈ 115 µM) | 8.98 ×10⁻⁶ cm/s | 1.62 | 1.33 | 3.93 | 3.92 | 0.61 | CNC(=O)c1ccc2nc(C(F)(F)F)n(C)c2c1 | – | – |
| 33 nM | 7.12 ×10⁻⁶ cm/s | 1.14 µg/mL (≈ 6.39 µM) | 9.57 ×10⁻⁶ cm/s | 0.74 | 1.78 | 5.19 | 3.33 | 1.34 | CSc1nc2ccccc2n1C | – | – |
| 18 nM | 8.14 ×10⁻⁶ cm/s | 36 µg/mL (≈ 219 µM) | 14.5 ×10⁻⁶ cm/s | 0.56 | 1.23 | 3.65 | 2.7 | 1.78 | Cn1c(S)nc2ccccc21 | – | 67 |
| 89 nM | 9.03 ×10⁻⁶ cm/s | 5790 µg/mL (≈ 39600 µM) | 10.2 ×10⁻⁶ cm/s | 0.88 | 0.42 | 1.4 | 1.77 | 1.13 | Cc1nc2ccccc2n1C | – | – |
| 45 nM | 6.92 ×10⁻⁶ cm/s | 3.79 µg/mL (≈ 19.1 µM) | 9.57 ×10⁻⁶ cm/s | 0.72 | 1.61 | 4.71 | 3.14 | 1.38 | Cn1c(S)nc2cc(Cl)ccc21 | – | 61 |
| – | – | 0.992 µg/mL (≈ 5.33 µM) | – | – | 1.8 | 5.27 | 3.36 | – | FC(F)(F)c1nc2ccccc2[nH]1 | – | – |
| – | – | 0.033 µg/mL (≈ 0.141 µM) | – | – | 2.37 | 6.85 | 4.02 | – | Cn1c(C(F)(F)F)nc2ccc(Cl)cc21 | – | – |
| – | – | 0.0025 µg/mL (≈ 0.0098 µM) | – | – | 2.78 | 8 | 4.49 | – | FC(F)(F)c1nc2cc(Cl)c(Cl)cc2[nH]1 | – | – |
| 56 nM | – | 0.025 µg/mL (≈ 0.0835 µM) | – | – | 2.44 | 7.07 | 3.93 | – | COC(=O)Nc1nc2ccc(Sc3ccccc3)cc2[nH]1 [FENBENDAZOLE] | – | – |
| 55 nM | 5.15 ×10⁻⁶ cm/s | – | 4.34 ×10⁻⁶ cm/s | – | 1.68 | – | 3.73 | – | COC(=O)Nc1nc2ccc(C(=O)c3ccccc3)cc2[nH]1 [MEBENDAZOLE] | – | – |
